Assays:
[1] = biological target: T1, Growth hormone-releasing hormone receptor (Rattus norvegicus) (UniProt Q02644); experiment: Relative affinity compared to hGRF(1-29)NH2; type: functional
T1 sequence (whole entry): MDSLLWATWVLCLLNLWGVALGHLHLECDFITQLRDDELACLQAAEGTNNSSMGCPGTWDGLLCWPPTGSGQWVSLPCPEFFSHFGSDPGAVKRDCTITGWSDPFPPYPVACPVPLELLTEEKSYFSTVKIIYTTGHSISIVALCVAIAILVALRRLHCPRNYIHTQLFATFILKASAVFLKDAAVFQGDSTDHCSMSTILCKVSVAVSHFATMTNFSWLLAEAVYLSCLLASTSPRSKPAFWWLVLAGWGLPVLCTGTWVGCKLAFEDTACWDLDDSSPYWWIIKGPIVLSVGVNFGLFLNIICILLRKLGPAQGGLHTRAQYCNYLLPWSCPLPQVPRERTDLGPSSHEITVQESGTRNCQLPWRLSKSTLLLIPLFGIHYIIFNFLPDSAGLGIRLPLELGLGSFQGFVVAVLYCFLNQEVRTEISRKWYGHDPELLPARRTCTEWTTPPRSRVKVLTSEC
In short: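 Radioligand competition in rat anterior pituitary homogenate using [125I-Tyr10]hGRF(1-44)NH2 at 35–50 pM and peptides at 0–1000 nM, 60 min at 23 °C. Relative affinity is the binding IC50 expressed as a percentage relative to hGRF(1-29)NH2.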

Rattus norvegicus = species: Rattus norvegicus; experiment: Residual concentration after 60 min incubation with pituitary homogenates, in the binding assay conditions, by quantitative HPLC method; type: functional
In short: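 Peptide at 10 µM incubated with rat pituitary homogenate (150 µg protein/100 µL) in binding-assay conditions at 23 °C for 0 and 60 min. Reaction stopped with cold 50 mM phosphate pH 0.8 and centrifugation. Controls without homogenate accounted for adsorption. Remaining peptide measured by C18 HPLC (0.01% TFA/acetonitrile gradient, UV 214 nm) and peak-area integration.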

[2] = biological target: T2, Growth hormone-releasing hormone receptor (Rattus norvegicus, UniProt Q02644); experiment: Compound was tested to Inhibit [125I]-Growth hormone-releasing factor in rat adenopituitary homogenates
T2 sequence (Q02644 whole entry): T1 sequence (whole entry)
In short: (§1)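 Anterior pituitaries from 2-month-old male Sprague-Dawley rats homogenized in ice-cold 50 mM Tris-HCl pH 7.4 with 5 mM MgCl2, 5 mM EDTA. Homogenate (70–75 µg protein) incubated with 35–50 pM [125I-Tyr10]hGRF(1-44)NH2 and peptide at 0–1000 nM in Tris-HCl buffer pH 7.4 with 5 mM EDTA, 5 mM MgCl2, 0.42% BSA, 60 min at 23 °C. Nonspecific binding defined with 2.4 µM rGRF(1-29)NH2. Bound fraction separated by centrifugation and gamma-counted. IC50 fitted with LIGAND. Mean ± SEM of three experiments, each in duplicate or triplicate.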

[3] = biological target: T2, Growth hormone-releasing hormone receptor; experiment: Compound was tested to Inhibit [125I]GRF in rat adenopituitary homogenates; in short: as §1

Compound | Activity [1] | Residual peptide remaining after 60 min (Rattus norvegicus) | IC50 [2] | IC50 [3]
H-YADAIFTNSYRKVLGQLSARKLLQDIR-NH2 | 4.6% | 94% |  | 
H-YADAIFTNSYRKLGQLSARKLLQDIMSR-NH2 |  | 89% | > 1000 nM | 
CC[C@H](C)[C@H](NC(=O)[C@H](C)NC(=O)[C@H](CC(=O)O)NC(=O)[C@H](C)NC(=O)[C@@H](N)Cc1ccc(O)cc1)C(=O)N[C@@H](Cc1ccccc1)C(=O)N[C@H](C(=O)N[C@@H](CC(N)=O)C(=O)N[C@@H](CO)C(=O)N[C@@H](Cc1ccc(O)cc1)C(=O)N[C@@H](CCCN=C(N)N)C(=O)N[C@@H](CCCCN)C(=O)N[C@H](C(=O)N[C@@H](CC(C)C)C(=O)NCC(=O)N[C@@H](CCC(N)=O)C(=O)N[C@@H](CC(C)C)C(=O)N[C@@H](CO)C(=O)N[C@@H](C)C(=O)N[C@@H](CCCN=C(N)N)C(=O)N[C@@H](CCCCN)C(=O)N[C@@H](CC(C)C)C(=O)N[C@@H](CC(C)C)C(=O)N[C@@H](CCC(N)=O)C(=O)N[C@@H](CC(=O)O)C(=O)N[C@H](C(=O)N[C@@H](CCSC)C(=O)N[C@@H](CO)C(=O)N[C@@H](CCCN=C(N)N)C(N)=O)[C@@H](C)CC)C(C)C)[C@@H](C)O | 100% | 81% |  | 
H-YADAIFTNSYRKVLGQLSARKLLQDIMR-NH2 | 78% | 100% |  | 
H-YADAIFTNSYRKVLGQLSARKLLQDMSR-NH2 | 30% |  | 20.3 nM | 
H-YADAIFTNSYRKVLGLLQDIMSR-NH2 |  |  |  | > 1000 nM
H-YADAIFTNSYRKVLQLSARKLLQDIMSR-NH2 |  | 88% | 1000 nM | 
H-YADAIFTNSYRKVLGLSARKLLQDIMSR-NH2 |  |  |  | > 1000 nM
H-HADAIFTSSYRRILGQLYARKLLHEIMNR-NH2 | 57% |  | 9.8 nM | 
CC[C@H](C)[C@H](NC(=O)[C@H](C)NC(=O)[C@H](CC(=O)O)NC(=O)[C@H](C)NC(=O)[C@H](Cc1ccc(O)cc1)NC(=O)CCCCCCCN)C(=O)N[C@@H](Cc1ccccc1)C(=O)N[C@H](C(=O)N[C@@H](CC(N)=O)C(=O)N[C@@H](CO)C(=O)N[C@@H](Cc1ccc(O)cc1)C(=O)N[C@@H](CCCN=C(N)N)C(=O)N[C@@H](CCCCN)C(=O)N[C@H](C(=O)N[C@@H](CC(C)C)C(=O)NCC(=O)N[C@@H](CCC(N)=O)C(=O)N[C@@H](CC(C)C)C(=O)N[C@@H](CO)C(=O)N[C@@H](C)C(=O)N[C@@H](CCCN=C(N)N)C(=O)N[C@@H](CCCCN)C(=O)N[C@@H](CC(C)C)C(=O)N[C@@H](CC(C)C)C(=O)N[C@@H](CCC(N)=O)C(=O)N[C@@H](CC(=O)O)C(=O)N[C@H](C(=O)N[C@@H](CCSC)C(=O)N[C@@H](CO)C(=O)N[C@@H](CCCN=C(N)N)C(N)=O)[C@@H](C)CC)C(C)C)[C@@H](C)O | 26% | 100% | 21.6 nM | 
H-YADAIFTNSYRKGQLSARKLLQDIMSR-NH2 |  |  |  | > 1000 nM
CC[C@H](C)[C@H](NC(=O)[C@H](C)NC(=O)[C@H](CC(=O)O)NC(=O)[C@H](C)NC(=O)[C@H](Cc1ccc(O)cc1)NC(C)=O)C(=O)N[C@@H](Cc1ccccc1)C(=O)N[C@H](C(=O)N[C@@H](CC(N)=O)C(=O)N[C@@H](CO)C(=O)N[C@@H](Cc1ccc(O)cc1)C(=O)N[C@@H](CCCN=C(N)N)C(=O)N[C@@H](CCCCN)C(=O)N[C@H](C(=O)N[C@@H](CC(C)C)C(=O)NCC(=O)N[C@@H](CCC(N)=O)C(=O)N[C@@H](CC(C)C)C(=O)N[C@@H](CO)C(=O)N[C@@H](C)C(=O)N[C@@H](CCCN=C(N)N)C(=O)N[C@@H](CCCCN)C(=O)N[C@@H](CC(C)C)C(=O)N[C@@H](CC(C)C)C(=O)N[C@@H](CCC(N)=O)C(=O)N[C@@H](CC(=O)O)C(=O)N[C@H](C(=O)N[C@@H](CCSC)C(=O)N[C@@H](CO)C(=O)N[C@@H](CCCN=C(N)N)C(N)=O)[C@@H](C)CC)C(C)C)[C@@H](C)O | 32% | 85% |  | 
H-YADAIFTNSYRKVLGQLSARKLLQDIMS-NH2 | 28% |  | 20.2 nM | 
H-YADAIFTNSYRKQLSARKLLQDIMSR-NH2 |  |  |  | > 1000 nM
H-YADAIFTNSYRVLGQLSARKLLQDIMSR-NH2 | 0.7% | 92% | 836 nM | 
CC[C@H](C)[C@H](NC(=O)[C@H](C)NC(=O)[C@H](CC(=O)O)NC(=O)[C@H](C)NC(=O)[C@H](Cc1ccc(O)cc1)NC(=O)CCCN)C(=O)N[C@@H](Cc1ccccc1)C(=O)N[C@H](C(=O)N[C@@H](CC(N)=O)C(=O)N[C@@H](CO)C(=O)N[C@@H](Cc1ccc(O)cc1)C(=O)N[C@@H](CCCN=C(N)N)C(=O)N[C@@H](CCCCN)C(=O)N[C@H](C(=O)N[C@@H](CC(C)C)C(=O)NCC(=O)N[C@@H](CCC(N)=O)C(=O)N[C@@H](CC(C)C)C(=O)N[C@@H](CO)C(=O)N[C@@H](C)C(=O)N[C@@H](CCCN=C(N)N)C(=O)N[C@@H](CCCCN)C(=O)N[C@@H](CC(C)C)C(=O)N[C@@H](CC(C)C)C(=O)N[C@@H](CCC(N)=O)C(=O)N[C@@H](CC(=O)O)C(=O)N[C@H](C(=O)N[C@@H](CCSC)C(=O)N[C@@H](CO)C(=O)N[C@@H](CCCN=C(N)N)C(N)=O)[C@@H](C)CC)C(C)C)[C@@H](C)O | 41% |  |  | 
H-ADAIFTSSYRRILGQLYARKLLHEIMNR-NH2 | 13% | 100% |  | 
H-DAIFTNSYRKVLAQLSARKLLQDIMSR-NH2 | 1.8% | 93% | 311 nM | 
H-YADAIFTNSYRKVLGQLSARKLLQIMSR-NH2 | 33% |  |  | 
H-YADAIFTNSYRKVLGQLSLLQDIMSR-NH2 | 0.6% |  |  | 1000 nM
H-YADAIFTNSYRKVLGQLSARKLLDIMSR-NH2 | 12% | 85% |  | 
H-YADAIFTSYRKVLGQLSARKLLQDIMSR-NH2 | 5.9% | 100% |  | 
